Assay outcomes (PubChem BioAssay)
In the library only some 4.6% were active in any assay of this set; here they are far more common.
NALP1 yeast inh: blocks the NALP1 inflammasome reconstituted in yeast. S. cerevisiae NALP1/ASC/caspase-1 growth, X-gal OD620, 72 h. inhibition, % at 10 µM. 0.61% of 280,000 active. AID 2071; in the data active means inhibition mostly above about 24%, no sharp cut-off; inactive means mostly below about 32%
ALR inh: inhibitors of human sulfhydryl oxidase ALR | purified ALR, DTT oxidation, H2O2 HRP-luminol luminescence | inhibition, % (concentration not given with the values) | 3.8% of 290,000 active | AID 485317;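 active means mean replicate inhibition above about 79%, with every replicate also reaching it, limit read from the data; inconclusive means only one of the two criteria met; inactive means mean below limit and not every replicate reaching it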
Target sequence (P55789 whole entry, looked up): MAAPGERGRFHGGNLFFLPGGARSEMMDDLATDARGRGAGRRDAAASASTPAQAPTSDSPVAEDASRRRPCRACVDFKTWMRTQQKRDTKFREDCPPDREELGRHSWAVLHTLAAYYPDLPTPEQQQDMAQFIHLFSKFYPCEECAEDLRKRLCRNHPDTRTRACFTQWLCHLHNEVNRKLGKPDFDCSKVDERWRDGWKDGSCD
PolyA inhibitor: inhibitors of polyadenylation in S. cerevisiae; 0.02% of 300,000 active; activity score, % at 12 µM; AID 1875; S. cerevisiae SKY197-pL101 polyadenylation reporter, beta-gal luminescence; efflux-impaired pdr1/pdr3 knockout yeast; score 100 = 6 SD above DMSO;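 active means lowest replicate activity score at least 50, where 100 means six control SD above control mean; inconclusive means lowest score under 50 but half or more replicates reach 50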;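 further: yeast exposed to compound for 9 h at 30 °C; higher score means more reporter readthrough which indicates perturbed polyadenylation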
Arr AP2 block: blocks beta-arrestin peptide binding to AP2 adaptin; inhibition, % at 10 µM; FITC-arrestin peptide / GST-AP2 beads, flow cytometry; AP2 beta2 appendage carries R879A mutation; 0.31% of 340,000 active;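 active means inhibition above a set limit, near 3 SD of compounds lacking own fluorescence, cut at about 54% in these data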;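 further: plate controls were DMSO wells for no effect and 5 µM unlabelled arrestin peptide for full effect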
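System: GST-tagged AP2 beta2-adaptin appendage (R879A) on 4 µm glutathione beads / Reagent: FITC-arrestin peptide, 50 nM / Detection: HyperCyt-sampled flow cytometry, FL1 channel, ex 488/em 535 nm / Timing: 12 min plus 1 h, RT / Buffer or medium: PBS plus Tween 20 (0.05%) and BSA (0.1%)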
Pemphigus Ab inh: human desmoglein-3 autoantibody binding inhibition | 0.48% of 310,000 active | DSG3-coupled beads, scFv-anti-DSG3-GFP binding, flow cytometry; active compounds read low | AID 588358 | binding (percent of control), % at 10 µM;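 active means binding more than 3 SD below its plate's average and above zero; inconclusive means below that plate limit but binding exactly zero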;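 further: hits lower antibody fragment binding to DSG3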
NLRP3 yeast inh: blocks the NALP3 inflammasome reconstituted in yeast; Yeast reconstituted NLRP3/ASC/caspase-1, beta-gal luminescence, 24 h; inhibition, % at 10 µM; 0.39% of 330,000 active; AID 2825;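 active means inhibition of 50% or more; inactive means inhibition below 50%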;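 further: plate controls were induced DMSO wells for no effect and uninduced yeast grown without galactose for full effect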
Numbers without * were called inactive; ? = inconclusive; · = no result given.

SMILES	NALP1 yeast inh	ALR inh	PolyA inhibitor	Arr AP2 block	Pemphigus Ab inh	NLRP3 yeast inh
CCOC(=O)c1nnc(-c2cccs2)nc1Oc1ccc(Cl)cc1	-23	92*	-3	-2	111	15
Cc1ccc2c(c1)N(C(=O)CCC(=O)NCc1cccnc1)CC(C)O2 (stereo not given)	14	-6	-12	-1	104	6
CCc1nc(N)nc(N)c1-c1ccc(N(C)Cc2ccccc2)c([N+](=O)[O-])c1	·	·	·	-33	88	·
COc1ccc(NC2CCCN(C(=O)C3=NN(C)C(=O)CC3)C2)cc1OC (stereo not given)	7	98*	6	-7	97	-1
Cc1cc(-c2n[nH]c(=S)n2/N=C/c2sccc2C)n[nH]1	24	58	5	1	·	14
CCOC(=O)N1CCN(C(=O)CCCn2c(=S)[nH]c3ccsc3c2=O)CC1	-1	95*	19	-31	104	11
Cc1cc(C(=O)CSc2nn3c(=O)c(C(C)(C)C)nnc3s2)c(C)n1C	12	92*	0	-19	93	-1
Cc1cccc(NC(=O)c2cccc(N3C(=O)C4C5C=CC(C6CC56)C4C3=O)c2)c1 (stereo not given)	17	89*	8	5	·	6
CCCc1c(O)nc(SCCN(CC)CC)n(C(=O)c2ccccc2)c1=O	16	98*	-15	-5	93	0
COc1ccc(S(=O)(=O)Nc2ccc(O)c3ccccc23)cc1	12	89*	-14	25	99	27
CCOC(=O)C(=O)Nc1cc(C)nn1-c1nc2ccccc2[nH]1	6	-10	7	21	100	4
Cc1cccc(NCc2nc(-c3ccccc3)no2)c1	9	91*	-10	-1	109	26
O=C(/C=C/c1ccccc1F)c1cccc([N+](=O)[O-])c1	16	9	-21	-1	89	22
CC(=O)Nc1ccc(S(=O)(=O)N(C)CC(=O)OC(C)C(=O)NC2(C#N)CCCCC2)cc1 (stereo not given)	·	·	·	·	95	·
Cc1nn(C)cc1CN(C)C(=O)C1CCC(=O)N(CCc2cccc(F)c2)C1 (stereo not given)	·	·	·	·	101	·
Cc1ccc(-c2nc(CS(=O)(=O)CC(=O)N3CCc4ccccc4C3)c(C)o2)cc1	41	10	2	9	112	25
CC(=O)c1c(C)[nH]c(C(=O)N2CCN(c3ncccn3)CC2)c1C	38*	22	-12	17	89	-12
CCC(=NCc1ccccc1)c1c(C(F)(F)F)[nH]n(-c2nc3ccccc3s2)c1=O	33	52	-17	21	96	6
COc1cc(C)c(C(=O)Oc2cc(C)c(C(=O)O)c(O)c2)c(O)c1	1	58	10	-3	99	5
O=C(CCC1CCCCC1)NCCS(=O)(=O)N1CCN(c2ccccc2)CC1	·	-1	16	7	104	24
O=C1CCC(C(=O)Nc2ccccc2N2CCCC2)=NN1	·	85*	-9	21	91	16
O=C(NN=Cc1ccc(F)c(F)c1)c1ccc(NS(=O)(=O)c2cccs2)cc1	·	-2	·	7	·	-3
Cc1c(NS(=O)(=O)c2ccc3nc(COc4ccccc4Cl)[nH]c3c2)c(=O)n(-c2ccccc2)n1C	-8	99*	-12	-1	101	8
O=C(C1=C(O)/C(=C/c2ccc(O)cc2)CCC1)C(F)(F)F	-4	99*	·	-5	101	12
COc1ccc2c(c1)C=Cc1ccccc1O2	·	2	-16	·	·	23
SMILES	NALP1 yeast inh	ALR inh	PolyA inhibitor	Arr AP2 block	Pemphigus Ab inh	NLRP3 yeast inh
CCCCNC(=O)c1ccc2nc(-c3ccco3)c(-c3ccco3)nc2c1	19	-236	22	40	95	25
C=C(C)CN(CC)C(=O)CSc1ccc(S(=O)(=O)N2CCN(C)CC2)cn1	·	·	·	-13	93	18
O=C(CSc1nnc(CNC(=O)c2cccs2)o1)Nc1cccc(Cl)c1	2	98*	5	8	98	13
O=C(CCCCCNC(=O)N1CCn2c1nc1ccccc12)NCc1ccccc1Cl	6	-7	-11	-7	?	12
Clc1ccc(-c2cnc(Oc3ccccc3)nc2)cc1	39*	·	8	3	92	-9
CCN(CC)CCC=C(c1cccs1)c1cccs1	·	·	·	-6	86	·
CCCCN(CCCC)S(=O)(=O)c1ccc(NC(=O)CN2CCOCC2)cc1	41*	2	7	0	100	16
CC1(C)Cc2c(sc(NC(=S)NC(=O)c3ccccc3)c2C(=O)O)CO1	4	99*	1	15	84	7
COc1ccc(C)cc1CN(C)c1ccc(S(=O)(=O)N2CCN(C)CC2)cn1	·	·	·	3	114	21
[O-]c1c[n+](-c2ccccc2)no1	·	-5	19	2	107	9
CSc1ccc(CCNC(=O)CN2C(=O)CCSc3ccccc32)cc1	1	-5	-13	-4	111	17
COC(=O)COc1ccsc1C(=O)OC	10	-9	-4	13	104	12
COc1ccc2c(C)cc(SCC(=O)c3ccc4c(c3)OCO4)nc2c1	-3	99*	-14	2	93	15
C/C(=N\NC(=O)c1nnn(-c2nonc2N)c1CN1CCC(C)CC1)c1ccc(Br)cc1	·	·	·	·	101	·
O=c1c2c3c(sc2nc(NCCO)n1CCc1ccccc1)CCCCC3	33	18	5	-9	99	3
COc1ccc(-c2csc(NC(=O)CSCc3c(C)noc3C)n2)c(OC)c1	·	0	1	33	103	23
COCCCNC(=S)N/N=C/c1ccc(N(C)C)cc1Cl	-1	17	-8	39	·	20
CCCCCCSc1ccc([C@@H]2[C@H]3C(=O)N(CC)C(=O)[C@H]3[C@]3(C(=O)OC)CCCN23)cc1	·	-6	·	-10	115	19
O=C1C[C@@H](c2ccccc2)Oc2cc(O)cc(O)c21	·	7	0	3	97	19
Cc1ccccc1CN(C)CC(=O)NC(C)CCc1ccccc1 (stereo not given)	-27	-41	-8	3	116	-15
O=C(CSc1nc(O)cc(=O)n1-c1ccc(Cl)c(Cl)c1)Nc1ccc(Cl)cc1Cl	0	98*	0	-5	106	15
O=C(COc1ccccc1)Nc1cccc(-c2nn[nH]n2)c1	6	99*	7	-6	108	2
Cc1ccc(O)c(-c2cc(C(F)(F)C(F)F)[nH]n2)c1	-3	98*	-18	2	·	5
